{
  "source": "paper PMC7612733",
  "about": "(Biochemistry, 2022)",
  "key": {"D138A horcolin": {"molecular_target": "T1, D138A horcolin (Hordeum vulgare, UniProt Q5U9T2, D138A)", "T1 sequence (Q5U9T2 1-146 D138A)": "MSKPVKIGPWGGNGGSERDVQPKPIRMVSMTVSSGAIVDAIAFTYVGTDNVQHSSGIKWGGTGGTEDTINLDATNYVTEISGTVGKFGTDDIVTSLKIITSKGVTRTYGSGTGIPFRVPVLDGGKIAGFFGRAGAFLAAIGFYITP", "format": "binding, Hordeum vulgare (barley)", "in_short": "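Uniformly 15N-labelled, C-terminally His-tagged D138A horcolin was expressed in E. coli BL21(DE3) in M9 medium and purified on Ni-NTA. Samples were in 25 mM Tris, 50 mM NaCl, 1 mM EDTA, 0.03% NaN3, 10% D2O, pH 7.4. 1H-15N HSQC spectra were recorded at 18 methyl-α-D-mannose concentrations from 0 to 167 mM. Lineshapes of 14 residues were globally fitted in TITAN; errors are SD of 100 bootstrap replicas.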"}, "wt horcolin": {"molecular_target": "T2, wt horcolin (Hordeum vulgare, UniProt Q5U9T2)", "T2 sequence (Q5U9T2 1-146)": "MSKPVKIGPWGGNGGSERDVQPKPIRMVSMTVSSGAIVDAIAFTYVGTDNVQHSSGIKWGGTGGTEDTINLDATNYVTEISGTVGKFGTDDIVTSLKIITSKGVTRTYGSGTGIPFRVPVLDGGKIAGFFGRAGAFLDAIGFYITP", "test": "1H-15N HSQC-detected NMR titration with TITAN 2D lineshape modeling, wt horcolin", "format": "binding, Hordeum vulgare (barley)"}, "D39A horcolin": {"molecular_target": "T3, D39A horcolin (Hordeum vulgare, UniProt Q5U9T2, D39A)", "T3 sequence (Q5U9T2 1-146 D39A)": "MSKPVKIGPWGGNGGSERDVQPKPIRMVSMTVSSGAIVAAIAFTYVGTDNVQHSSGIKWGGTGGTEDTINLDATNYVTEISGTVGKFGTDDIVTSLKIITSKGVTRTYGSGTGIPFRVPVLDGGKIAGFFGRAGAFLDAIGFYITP", "format": "binding, Hordeum vulgare (barley)", "in_short": "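15N-labelled D39A horcolin carried a C-terminal His tag, was expressed in E. coli BL21(DE3) in M9 medium and purified by Ni-NTA. NMR buffer was pH 7.4: 25 mM Tris, 50 mM NaCl, 1 mM EDTA, 0.03% NaN3, 10% D2O. HSQC spectra were taken over 21 methyl-α-D-mannose points from 0 to 914 mM. Sixteen residues were globally lineshape-fitted in TITAN; errors are SD of 100 bootstraps.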"}, "crystal structure": {"molecular_target": "the molecule itself", "test": "crystal structure"}, "HIV-1": {"tested_on": "HIV-1", "settings": "cited from earlier work"}, "HIV gp120": {"molecular_target": "HIV gp120", "settings": "read-out: equilibrium dissociation constant (Kd); cited from earlier work"}},
  "data": [
    {"molecule": "CO[C@H]1O[C@H](CO)[C@@H](O)[C@H](O)[C@@H]1O", "note": "[mannose, methyl-α-D-mannose]", "values": [
      {"measurement": "Kd", "setting": "D138A horcolin", "result": "3.2 ± 0.3", "unit": "mM"},
      {"measurement": "fold increase of koff at CBS2, D138A versus wt", "setting": "D138A horcolin", "result": 2, "unit": "fold"},
      {"measurement": "fold increase of kon at CBS2, D138A versus wt", "setting": "D138A horcolin", "result": 3, "unit": "fold"},
      {"measurement": "koff2", "setting": "D138A horcolin; CBS2 only, D138A horcolin, two-state model", "result": "(5.0 ± 0.4) x 10^3 s^-1"},
      {"measurement": "kon2", "setting": "D138A horcolin; CBS2 only, D138A horcolin, from koff and Kd", "result": "(1.6 ± 0.1) x 10^6 M^-1s^-1"},
      {"measurement": "koff1", "setting": "wt horcolin; CBS1, wt horcolin, sequential model", "result": "(2.4 ± 0.2) x 10^3 s^-1"},
      {"measurement": "kon1", "setting": "wt horcolin; CBS1, wt horcolin, sequential model, from koff and Kd", "result": "(1.19 ± 0.08) x 10^5 M^-1s^-1"},
      {"measurement": "koff2", "setting": "wt horcolin; CBS2, wt horcolin, sequential model", "result": "(2.5 ± 0.1) x 10^3 s^-1"},
      {"measurement": "kon2", "setting": "wt horcolin; CBS2, wt horcolin, sequential model, from koff and Kd", "result": "(5.3 ± 0.2) x 10^5 M^-1s^-1"},
      {"measurement": "Kd", "setting": "wt horcolin; Kd1, CBS1, wt horcolin, two-binding-site non-cooperative (NC) model, cluster of four residues", "result": "59 ± 2", "unit": "mM"},
      {"measurement": "Kd", "setting": "wt horcolin; Kd1, CBS1, wt horcolin, two-site sequential binding model, 25 °C, pH 7.4", "result": "19.9 ± 0.1", "unit": "mM"},
      {"measurement": "Kd", "setting": "wt horcolin; Kd2, CBS2, wt horcolin, two-binding-site non-cooperative (NC) model, cluster of four residues", "result": "7.7 ± 0.1", "unit": "mM"},
      {"measurement": "Kd", "setting": "wt horcolin; Kd2, CBS2, wt horcolin, two-site sequential binding model, 25 °C, pH 7.4", "result": "4.71 ± 0.02", "unit": "mM"},
      {"measurement": "binding free energy difference ΔΔG^0 between CBS2 and CBS1", "setting": "wt horcolin; wt horcolin", "result": 3.56, "unit": "kJ/mol"},
      {"measurement": "fold higher affinity for CBS2 than CBS1", "setting": "wt horcolin; wt horcolin, sequential model", "result": 4.2, "unit": "fold"},
      {"measurement": "Kd", "setting": "D39A horcolin", "result": "55.6 ± 0.2", "unit": "mM"},
      {"measurement": "fold increase of koff at CBS1, D39A versus wt", "setting": "D39A horcolin", "result": 7, "unit": "fold"},
      {"measurement": "fold increase of kon at CBS1, D39A versus wt", "setting": "D39A horcolin", "result": 2.4, "unit": "fold"},
      {"measurement": "koff1", "setting": "D39A horcolin; CBS1 only, D39A horcolin, two-state model", "result": "(16.4 ± 0.7) x 10^3 s^-1"},
      {"measurement": "kon1", "setting": "D39A horcolin; CBS1 only, D39A horcolin, from koff and Kd", "result": "(2.9 ± 0.1) x 10^5 M^-1s^-1"},
      {"measurement": "ΔΔG^0 between the two single-site binding events", "setting": "D39A horcolin; D138A (CBS2) versus D39A (CBS1) horcolin", "result": 7.11, "unit": "kJ/mol"},
      {"measurement": "factor of difference in koff between single-binding-site mutants", "setting": "D39A horcolin; D138A versus D39A horcolin", "result": 3.3},
      {"measurement": "fold difference in kon between single-binding-site mutants", "setting": "D39A horcolin; D138A versus D39A horcolin", "result": 5.3, "unit": "fold"}
    ]},
    {"molecule": "horcolin (natural protein, Hordeum vulgare (barley)) MSKPVKIGPWGGNGGSERDVQPKPIRMVSMTVSSGAIVDAIAFTYVGTDNVQHSSGIKWGGTGGTEDTINLDATNYVTEISGTVGKFGTDDIVTSLKIITSKGVTRTYGSGTGIPFRVPVLDGGKIAGFFGRAGAFLDAIGFYITP", "values": [
      {"measurement": "stoichiometry N", "setting": "crystal structure", "result": 2}
    ]},
    {"molecule": "horcolin: dimeric mannose-specific jacalin-related lectin from Hordeum vulgare (barley), 146 amino acids per protomer (protein) MSKPVKIGPWGGNGGSERDVQPKPIRMVSMTVSSGAIVDAIAFTYVGTDNVQHSSGIKWGGTGGTEDTINLDATNYVTEISGTVGKFGTDDIVTSLKIITSKGVTRTYGSGTGIPFRVPVLDGGKIAGFFGRAGAFLDAIGFYITP", "values": [
      {"measurement": "HIV-1 neutralization", "setting": "HIV-1", "result": "has the ability to neutralize HIV-1"},
      {"measurement": "Kd", "setting": "HIV gp120", "result": 0.0144, "unit": "µM"}
    ]}
  ]
}
